In ChEMBL document CHEMBL3865827, “A novel class of ethacrynic acid derivatives as promising drug-like potent generation of anticancer agents with established mechanism of action” (Eur J Med Chem, 2016):
Calls of active or inactive are those of the source. No cut-off for these calls is given here.

How the values were obtained:
[1] = Antiproliferative activity against human KB cells after 24 to 72 hrs by MTS assay; assay type: functional, cell-based
How it was run: (§1)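 Cells plated, then dosed 24 h later with compounds in DMSO (1% final; controls DMSO alone), exposed 24 or 72 h. Proliferation inhibition measured as previously reported (MTS/NADH reagent). IC50 from duplicate experiments over 0.5 nM–100 µM. KB grown in D-MEM with 10% fetal calf serum, penicillin, streptomycin, fungizone, 5% CO2; other lines in complete RPMI. EPC are quiescent Cyprinus carpio endothelial progenitor cells.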

[2] = Antiproliferative activity against human HL60 cells after 24 to 72 hrs by MTS assay; assay type: functional, cell-based; conditions: HL-60; how it was run: as §1
KB [3] = assay: Selectivity index, ratio of IC50 for Cyprinus carpio EPC to IC50 for human KB cells
HL-60 [4] = assay: Selectivity index, ratio of IC50 for Cyprinus carpio EPC to IC50 for human HL60 cells
[5] = Antiproliferative activity against Cyprinus carpio EPC after 24 to 72 hrs by MTS assay
[6] = Cytotoxicity against human HL60 cells assessed as reduction in cell viability after 24 hrs by MTS assay; assay type: functional, cell-based; conditions: HL-60, 24 h
HL-60 [7] = assay: Induction of necrosis in human HL60 cells assessed as increase in LDH release at 7 uM after 48 hrs by fluorescence assay; assay type: functional, cell-based
KB [8] = assay: Induction of necrosis in human KB cells assessed as increase in LDH release at 7 uM after 24 to 48 hrs by fluorescence assay; assay type: functional, cell-based
HCT-116 = assay: Induction of necrosis in human HCT116 cells assessed as increase in LDH release at 7 uM after 24 to 48 hrs by fluorescence assay; assay type: functional, cell-based
MRC5 = assay: Induction of necrosis in human MRC5 SV2 cells assessed as increase in LDH release at 7 uM after 24 to 48 hrs by fluorescence assay; assay type: functional, cell-based
HL-60 [9] = assay: Antiproliferative activity against human HL60 cells at 7 uM after 24 hrs by viacount-reagent based FACS analysis
HL60 (Homo sapiens) = assay: Effect on 24 hrs pretreated human HL60 cells assessed as reduction in endogenous GSH content at 7 uM measured for 60 mins by fluorescence assay; conditions: HL-60
[10] = Antiproliferative activity against human MCF7 cells after 24 to 72 hrs by MTS assay; assay type: functional, cell-based
[11] = Antiproliferative activity against human HCT116 cells after 24 to 72 hrs by MTS assay; assay type: functional, cell-based; conditions: HCT-116
[12] = Antiproliferative activity against human PC3 cells after 24 to 72 hrs by MTS assay; assay type: functional, cell-based; conditions: PC-3
[13] = Antiproliferative activity against human SKOV3 cells after 24 to 72 hrs by MTS assay; assay type: functional, cell-based; conditions: SK-OV-3
[14] = Antiproliferative activity against human OVCAR8 cells after 24 to 72 hrs by MTS assay; assay type: functional, cell-based; conditions: OVCAR-8
[15] = Cell cycle arrest in human HL60 cells assessed as accumulation at G0/G1 phase at 2.5 uM after 24 hrs by propidium iodide-staining based FACS analysis (reference value: 43.5 %); assay type: functional; conditions: HL-60
How it was run: (§2)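 HL60 cells, 25,000 per well, exposed 24 and 48 h to 2.5 µM compounds; controls DMSO (1% final). Propidium iodide staining, flow cytometry; fractions in sub-G1, G0/G1, S and G2/M quantified.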

[16] = Cell cycle arrest in human HL60 cells assessed as accumulation at S phase at 2.5 uM after 24 hrs by propidium iodide-staining based FACS analysis (reference value: 48.9 %); assay type: functional; conditions: HL-60; how it was run: as §2
[17] = Cell cycle arrest in human HL60 cells assessed as accumulation at G2/M phase at 2.5 uM after 24 hrs by propidium iodide-staining based FACS analysis (reference value: 5.1 %); assay type: functional; conditions: HL-60; how it was run: as §2
[18] = Cell cycle arrest in human HL60 cells assessed as accumulation at sub G1 phase at 2.5 uM after 24 hrs by propidium iodide-staining based FACS analysis (reference value: 2.6 %); assay type: functional; conditions: HL-60; how it was run: as §2
[19] = Cell cycle arrest in human HL60 cells assessed as accumulation at G0/G1 phase at 2.5 uM after 48 hrs by propidium iodide-staining based FACS analysis (reference value: 43.8 %); assay type: functional; conditions: HL-60; how it was run: as §2
[20] = Cell cycle arrest in human HL60 cells assessed as accumulation at S phase at 2.5 uM after 48 hrs by propidium iodide-staining based FACS analysis (reference value: 52.6 %); assay type: functional; conditions: HL-60; how it was run: as §2
[21] = Cell cycle arrest in human HL60 cells assessed as accumulation at G2/M phase at 2.5 uM after 48 hrs by propidium iodide-staining based FACS analysis (reference value: 2.2 %); assay type: functional; conditions: HL-60; how it was run: as §2
[22] = Cell cycle arrest in human HL60 cells assessed as accumulation at sub G1 phase at 2.5 uM after 48 hrs by propidium iodide-staining based FACS analysis (reference value: 1.4 %); assay type: functional; conditions: HL-60; how it was run: as §2

Row | Structure (SMILES) | IC50 [1] | IC50 [2] | Ratio IC50 (KB [3]) | Ratio IC50 (HL-60 [4]) | IC50 [5] | Activity (HCT-116) | Activity (MRC5) | other results
1 | C=C(CC)C(=O)c1ccc(OCC(=O)NCCc2ccc(OP(=O)(OCC)OCC)c(OC)c2)c(Cl)c1Cl | 700 nM | 800 nM | 3.2 | 2.8 | 2300 nM | – | – | –
2 | C=C(CC)C(=O)c1ccc(OCC(=O)NCCc2ccc(OP3(=O)OCCCO3)cc2)c(Cl)c1Cl | 500 nM | 1200 nM | 6.8 | 2.8 | 3400 nM | – | – | –
3 | C=C(CC)C(=O)c1ccc(OCC(=O)NCCc2ccc(OP(=O)(OCC)OCC)cc2)c(Cl)c1Cl | 800 nM | 1100 nM | 4 | 2.9 | 3200 nM | – | – | –
4 | C=C(CC)C(=O)c1ccc(OCC(=O)N(C)CCc2ccc(OC)cc2)c(Cl)c1Cl | 700 nM | 1300 nM | 5.7 | 3 | 4000 nM | Active | Active | IC50 [6]: 2300 nM; Activity (HL-60 [7]): Active; Activity (KB [8]): Active; Activity (HL-60 [9]): Active; GSH reduction activity (HL60 (Homo sapiens)): Active
5 | CCC(C)C(=O)c1ccc(OCC(=O)N2CCN(c3ccc(OC)cc3)CC2)c(Cl)c1Cl (stereo unspecified) | – | – | – | – | – | Active | Active | –
6 | C=C(CC)C(=O)c1ccc(OCC(=O)N2CCN(c3ccc(OC)cc3)CC2)c(Cl)c1Cl | 400 nM | 800 nM | 9 | 4.5 | 3600 nM | Active | Active | –
7 | C=C(CC)C(=O)c1ccc(OCC(=O)NCCc2ccc(OP3(=O)OCCC(c4cccc(Cl)c4)O3)cc2)c(Cl)c1Cl (stereo unspecified) | 700 nM | 900 nM | 3.1 | 2.4 | 2200 nM | – | – | –
8 | C=C(CC)C(=O)c1ccc(OCC(=O)NCCc2ccc(O)c(OC)c2)c(Cl)c1Cl | 800 nM | 1600 nM | 5.6 | 2.8 | 4500 nM | Active | Active | IC50 [6]: 2600 nM; Activity (KB [8]): Active; Activity (HL-60 [9]): Active; GSH reduction activity (HL60 (Homo sapiens)): Active
9 | C=C(CC)C(=O)c1ccc(OCC(=O)N2CCN(c3ccc(O)cc3)CC2)c(Cl)c1Cl | 400 nM | 800 nM | 8 | 4 | 3200 nM | Active | Active | IC50 [10]: 800 nM; IC50 [11]: 2000 nM; IC50 [12]: 3900 nM; IC50 [13]: 2300 nM; IC50 [14]: 800 nM; Activity [15]: 41.7%; Activity [16]: 49.3%; Activity [17]: 6.1%; Activity [18]: 2.9%; Activity [19]: 49.3%; Activity [20]: 33.8%; Activity [21]: 0.4%; Activity [22]: 16.5%
10 | C=C(CC)C(=O)c1ccc(OCC(=O)N2CCN(c3ccc(OP4(=O)OCCCO4)cc3)CC2)c(Cl)c1Cl | 200 nM | 350 nM | 6.25 | 3.6 | 1250 nM | – | – | IC50 [10]: 900 nM; IC50 [11]: 1000 nM; IC50 [12]: 500 nM; IC50 [13]: 3500 nM; IC50 [14]: 1900 nM; Activity [15]: 40.7%; Activity [16]: 47.1%; Activity [17]: 9.6%; Activity [18]: 2.6%; Activity [19]: 41.7%; Activity [20]: 30.7%; Activity [21]: 0%; Activity [22]: 27.6%
11 | C=C(CC)C(=O)c1ccc(OCC(=O)NCCc2ccc(OC)cc2)c(Cl)c1Cl | 800 nM | 1300 nM | 4.6 | 2.8 | 3700 nM | Active | Active | IC50 [6]: 2400 nM; Activity (HL-60 [7]): Active; Activity (KB [8]): Active; Activity (HL-60 [9]): Active; GSH reduction activity (HL60 (Homo sapiens)): Active
12 | C=C(CC)C(=O)c1ccc(OCC(=O)NCCc2ccc(OC)c(OC)c2)c(Cl)c1Cl | 500 nM | 800 nM | 6.8 | 4.2 | 3400 nM | Active | Active | IC50 [6]: 1400 nM; Activity (HL-60 [7]): Active; Activity (KB [8]): Active; Activity (HL-60 [9]): Active; GSH reduction activity (HL60 (Homo sapiens)): Active
13 | CCC(C)C(=O)c1ccc(OCC(=O)NCCc2ccc(O)cc2)c(Cl)c1Cl (stereo unspecified) | – | – | – | – | – | Active | Active | Activity [15]: 42.1%; Activity [16]: 46.7%; Activity [17]: 7.9%; Activity [18]: 3.3%; Activity [19]: 51.7%; Activity [20]: 41.9%; Activity [21]: 2.2%; Activity [22]: 4.2%
14 | C=C(CC)C(=O)c1ccc(OCC(=O)N2CCN(c3ccc(OP(=O)(OC)OC)cc3)CC2)c(Cl)c1Cl | 170 nM | 800 nM | 17 | 3.6 | 2900 nM | – | – | IC50 [10]: 500 nM; IC50 [11]: 800 nM; IC50 [12]: 1100 nM; IC50 [13]: 2200 nM; IC50 [14]: 1400 nM
15 | C=C(CC)C(=O)c1ccc(OCC(=O)NCCc2ccc(OP(=O)(OC)OC)cc2)c(Cl)c1Cl | 400 nM | 1200 nM | 1.75 | 0.58 | 700 nM | – | – | IC50 [10]: 900 nM; IC50 [11]: 1500 nM; IC50 [12]: 800 nM; IC50 [13]: 2800 nM; IC50 [14]: 1500 nM
16 | C=C(CC)C(=O)c1ccc(OCC(=O)N2CCN(c3ccc(OP4(=O)OCCC(c5cccc(Cl)c5)O4)cc3)CC2)c(Cl)c1Cl (stereo unspecified) | 400 nM | 900 nM | 21 | 8.7 | 7800 nM | – | – | –
17 | C=C(CC)C(O)c1ccc(OCC(=O)NCCc2ccc(O)cc2)c(Cl)c1Cl (stereo unspecified) | – | – | – | – | – | Active | Active | Activity [15]: 42.3%; Activity [16]: 50.5%; Activity [17]: 5.2%; Activity [18]: 2%; Activity [19]: 51.9%; Activity [20]: 41.5%; Activity [21]: 0.6%; Activity [22]: 6.1%
18 | CCC(C)C(=O)c1ccc(OCC(=O)N2CCN(c3ccc(O)cc3)CC2)c(Cl)c1Cl (stereo unspecified) | – | – | – | – | – | Active | Active | –
19 | C=C(CC)C(=O)c1ccc(OCC(=O)N2CCN(c3ccc(OP(=O)(OCC)OCC)cc3)CC2)c(Cl)c1Cl | 300 nM | 500 nM | 9.3 | 5.6 | 2800 nM | – | – | –
